# Source: PubChem BioAssay
# Mdm2 ligase inh: MDM2-luciferase reporter signal enhancers, primary screen, MDM2 E3 ligase inhibitor project, cell-based, luminescence, 1536-well | cell-based MDM2 ubiquitination luciferase reporter, 2 h; 0 = plate control, 100 = twice control, blank-subtracted | signal enhancement, % at 5 µM | E3 ubiquitin-protein ligase Mdm2 (Homo sapiens), Q00987 | 210,000 tested, 0.11% active;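 active means signal enhancement of 30% or more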;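 further: luminescence tracks abundance of the self-degrading MDM2-luciferase fusion protein; higher signal means inhibition of MDM2 E3 ligase activity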
# Target sequence (Q00987 whole entry, looked up, the tested form may be a part): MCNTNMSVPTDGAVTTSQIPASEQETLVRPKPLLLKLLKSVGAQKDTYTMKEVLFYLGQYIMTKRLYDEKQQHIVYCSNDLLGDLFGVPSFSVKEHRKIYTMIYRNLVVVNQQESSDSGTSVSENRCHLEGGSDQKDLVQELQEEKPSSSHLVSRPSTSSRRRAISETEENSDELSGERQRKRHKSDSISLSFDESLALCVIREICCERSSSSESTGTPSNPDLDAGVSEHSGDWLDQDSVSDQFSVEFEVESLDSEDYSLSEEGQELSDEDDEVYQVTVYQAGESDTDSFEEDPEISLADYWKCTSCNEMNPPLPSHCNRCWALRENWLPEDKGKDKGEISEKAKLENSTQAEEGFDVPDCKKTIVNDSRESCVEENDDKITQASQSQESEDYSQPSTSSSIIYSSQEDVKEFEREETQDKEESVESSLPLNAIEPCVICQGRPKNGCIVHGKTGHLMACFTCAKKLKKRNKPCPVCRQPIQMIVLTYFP
#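 Assay system: stable mammalian line carrying autodegrading MDM2–luciferase fusion reporter; amount: 2000 cells seeded into each well; buffer or medium: DMEM; benchmarks: plate control and blank wells; signal: luciferase luminescence; timing: 2 h compound exposure at 37 °C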
# m-calpain inh: inhibitors of pig calpain II, primary screen, biochemical, fluorogenic peptide substrate, 1536-well; 220,000 tested, 0.37% active; AID 1236, 2008; inhibition, % at 16 µM; purified calpain II, 30 min;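 active means inhibition above about 50%, limit read from the data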
# ROMK mod: ROMK potassium channel modulators, primary screen, cell-based, thallium flux, MLSMR library; B-score at 10 µM; Tet-inducible ROMK, thallium flux fluorescence; actives lie on both sides; 130,000 tested, 2% active; ATP-sensitive inward rectifier potassium channel 1 (Homo sapiens), P48048;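 active means signal ratio slope over the read window, or its plate-corrected B-score, at least 3 SD from the plate mean, either direction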;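 further: B-score of the F/F0 ratio slope over 7 to 12 s after thallium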
# Arbovirus anti: antivirals against arbovirus infection, primary screen, cell-based, full library, 10K replicate subset. inhibition, % at 10 µM. AID 1251, 2008. arbovirus infection cell-based antiviral screen. 200,000 tested, 0.37% active; in the data active means inhibition above about 30%
# Cl transport mod: KCC2 cotransporter modulators, thallium flux, primary screen, cell-based, HEK293 KCC2, FluoZin-2 fluorescence, MLSMR; 190,000 tested, 2.2% active; KCC2 cells, thallium flux FluoZin-2 fluorescence; AID 1456, 2008; Solute carrier family 12 member 5 (Homo sapiens), Q9H2X9; B-score of Tl+ flux slope (higher = more flux/activation; lower = inhibition) at 10 µM;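 active means thallium flux slope and its plate-corrected score both differing from the plate sample mean at a set confidence after two filtering rounds, in either direction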;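 further: slope of fluorescence scaled to starting intensity during 10 to 20 s after thallium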
# PKD1 inh: inhibitors of human PKD1 kinase, biochemical, fluorescence polarization; 200,000 tested, 0.056% active; PKD1 kinase fluorescence polarization assay; inhibition, % (test concentration not listed); Serine/threonine-protein kinase D1 (Homo sapiens), Q15139; in the data active means inhibition above about 50%
# * marks the source's active call; other numbers are inactive results; nt = no result shown. An excerpt weighted towards active compounds, which were near 3.7% of everything screened.
SMILES,Mdm2 ligase inh,m-calpain inh,ROMK mod,Arbovirus anti,Cl transport mod,PKD1 inh
CC(C)CCNC(=O)C12CN(Cc3ccccc3)CC1C(c1ccc([N+](=O)[O-])cc1)=NO2 (stereo unspecified),-25.9,57.7*,nt,-2.9,-1.1,2.8
C#CCOCCOCCOCCNc1nc(N2CCN(C(=O)C([C@@H](C)CC)n3cc(C(N)Cc4ccc(O)cc4)nn3)CC2)nc(N2CCN(C(=O)[C@H](CCC(=O)O)n3cc(C(N)Cc4ccc(O)cc4)nn3)CC2)n1 (stereo partly specified),nt,13.8,nt,-2.2,-0.626,-1.7
CCOC(=O)c1ccc(-c2ccc(C3Nc4ccccc4C(=O)N3O)o2)cc1 (stereo unspecified),4.3,12.3,-3.77*,-27.8,7.11*,-17.4
CCOc1ccc(NC(=O)CSc2nc(-c3cccs3)cc(C(F)(F)F)n2)c([N+](=O)[O-])c1,-15.8,5.3,0.409,8.6,-0.595,0.5
CCC1=NN(C(=O)c2cccc(Br)c2)C(O)(c2ccc(Br)cc2)C1 (stereo unspecified),-8.9,15.3,nt,-30.6,6.46*,-5.2
Cn1cccc1/C=N/n1c(-c2ccc(Cl)cc2)n[nH]c1=S,12.9,18.2,nt,-16.6,nt,-5.2
Cc1ccc(-c2nc(N)sc2-c2ccc(C)cc2)cc1,-7.6,61.6*,-0.3,-33.6,0.363,-2.7
Cc1cc(=O)oc2cc(O)c(N=Nc3ccccc3)cc12,0.5,-3.5,nt,nt,-0.0186,nt
COc1ccc(C(=O)NN/C(C)=C/C(=O)C(F)(F)C(F)(F)C(F)(F)F)cc1,nt,6.2,1.13,85.0*,1.4,0.5
Cc1ccc(-n2c(Cn3nc(C(F)F)cc3C(F)F)n[nH]c2=S)cc1,-5.9,-8.2,0.0695,6.5,-0.639,-1.6
COC(=O)c1ccc(/C=C(\C#N)c2nc3ccccc3s2)cc1,-26.9,-60.7,nt,-0.7,0.579,-4.1
CC(CCc1ccccc1)NC(=O)c1cc2sccc2n1C (stereo unspecified),1.3,14.0,nt,42.0*,-0.81,-21.7
CCOC(=O)c1ccc(NC(=S)NCCC2=CCCCC2)cc1,-13.2,18.1,nt,18.5,1.3,-13.2
COC(=O)c1sc(NC(=S)NC(=O)c2ccccc2)nc1C,-16.2,18.1,nt,2.4,35.3*,-7.7
Clc1ccc(-c2nnnn2-c2ccc(Cl)c(Cl)c2)cc1Cl,-7.5,55.3*,-0.62,-0.6,-0.506,5.4
CC(C)CNC(=O)[C@H](Cc1ccccc1)NC(=O)c1ccco1,-11.4,6.8,3.2*,2.4,-1.07,17.9
CCCOC(=O)c1ccc(Oc2cn[nH]c2-c2ccc(OC)cc2O)cc1,1.2,42.8,0.495,-24.9,nt,-0.6
S=c1nc(-c2ccccc2)[nH]n1-c1ccccc1,-12.1,24.6,6.15*,6.8,53.3*,0.9
CSc1cc(N2CCOCC2)nc(-c2ccccc2Cl)n1,-2.6,6.1,-0.442,-3.6,-0.3,-5.5
C/C(CCC(C)C)=N\NC(=S)NCc1ccccc1,-12.7,34.4,-0.00458,-3.5,2.74,-3.9
CCOC(=O)C1CCN(C(c2cc3ccc(C)c(C)c3[nH]c2=O)c2nnnn2C2CCCCC2)CC1 (stereo unspecified),-4.1,-85.8,-2.48*,6.5,-1.48,7.4
CCC(C)C(NC(=O)c1ccc(Cl)cc1)C(=O)Nc1cccnc1 (stereo unspecified),0.1,101.7*,1.22,0.7,1.5,-5.9
Cn1nc(-c2ccc(Cl)cc2)nc2c(=O)n(C)c(=O)nc1-2,-43.4,54.9*,nt,-31.5,-0.827,3.0
C#CCNC(=O)C(C)c1ncc(C(F)(F)F)cc1Cl (stereo unspecified),-9.1,-4.2,0.154,2.0,-0.817,4.1
COC(=O)CCS(=O)(=O)c1nc(-c2ccccc2)cc(C(F)(F)F)n1,5.2,4.9,nt,-43.5,nt,-4.3
SMILES,Mdm2 ligase inh,m-calpain inh,ROMK mod,Arbovirus anti,Cl transport mod,PKD1 inh
Cc1cc(C)cc(NC(=O)C(=O)NCCc2c[nH]c3ccccc23)c1,-0.7,65.4*,0.786,-4.4,0.339,-0.9
Cc1ncc(CCl)c2c1OC(C)(C)OC2,-8.1,-27.8,0.351,3.0,1.9,-0.1
CC(SCc1ccccc1)C(=O)NCc1ccccn1 (stereo unspecified),-13.2,21.1,1.29,-1.4,0.295,3.8
COc1cccc(OC)c1C(=O)NNC(=O)c1cccc(COc2ccc3c(c2)CCC3)c1,31.2*,0.0,nt,-25.8,0.00265,-5.8
CC1(C)CC(=O)C(CCC(=O)c2ccccc2)C(C)(C)N1 (stereo unspecified),-3.5,-34.6,nt,-8.9,-0.471,-4.2
CC(=O)Nc1ccc(NC(=O)CSc2ccccn2)cc1,-2.0,12.7,nt,-5.5,0.342,3.7
C=CCCCCCCCCc1nc(=S)[nH][nH]1,-7.0,-13.5,1.63,-12.7,64*,-2.5
COc1ccc(C(=O)NC(=S)Nc2ccccc2N2CCCCC2)cc1[N+](=O)[O-],-10.7,6.0,0.152,6.3,1.91,-0.6
CCCC(c1nnnn1C1CCCC1)N1CCN(c2ccccc2F)CC1 (stereo unspecified),1.3,-0.4,-1.29,0.2,nt,-4.2
Cc1ccc(-c2n[nH]c(=S)n2-c2ccccc2)cc1,1.2,-11.2,nt,-0.1,0.455,-1.0
COc1cccc(C2=CC(c3ccc(N(C)C)cc3)n3ncnc3N2)c1 (stereo unspecified),-19.7,27.1,1.06,45.7*,nt,-14.7
CCC1=NN2C(=N)/C(=C\c3cccn3-c3ccc(OC)cc3)C(=O)N=C2S1,-9.0,-3.6,0.684,29.7,1.42,-0.6
CCCCOC(=S)NC(=O)c1sc2ccccc2c1Cl,-16.2,-27.4,nt,-2.2,46.8*,-1.2
O=C(CSc1nccc(=O)[nH]1)N1N=C2/C(=C/c3ccco3)CCCC2C1c1ccco1 (stereo unspecified),-6.5,-14.3,0.325,49.5*,-0.101,1.2
CCCc1cc(N2CCCC(C(=O)NCC)C2)n2ncnc2n1 (stereo unspecified),-31.8,15.0,nt,1.9,-0.194,-5.7
Cc1ccc(-c2nc(=S)c3c(n2Cc2ccco2)CCCC3)cc1,-11.5,37.5,0.497,9.3,24.7*,2.8
CCOC(=O)C1=C(Nc2ccccc2)CC(C)(O)C(C(=O)OCC)C1c1ccc(Cl)cc1 (stereo unspecified),-9.5,34.0,nt,20.6,0.339,4.6
Cc1ccc(C)c(NC(=S)NCc2ccc3c(c2)OCO3)c1,-2.3,10.2,nt,1.2,-1.62,-9.7
Oc1ccc(Br)cc1-c1cc(-c2ccccc2)n[nH]1,nt,-29.0,nt,36.1*,0.181,4.7
O=C(CN(Cc1ccccc1)S(=O)(=O)c1ccc2c(c1)OCCO2)N/N=C/c1ccc(F)cc1,-13.1,-32.2,-1.21,-23.2,-0.516,-9.8
CC(CCc1ccccc1)NC(=O)CSc1cccc[n+]1[O-] (stereo unspecified),-3.0,53.2*,0.328,16.3,0.0398,-3.5
